Data from PMC2115016 (The Journal of Cell Biology, 1988).

Experiments:
[1] = system: chick embryo dorsal root ganglia (DRG); format: cell-based; details: for Inhibition of neurite outgrowth on fibronectin by CS peptide: Table IV, 1 mg/ml peptide, BSA background subtracted
[2] = system: B16-F10 murine melanoma cells; details: melanoma cell system; cited from earlier work
[3] = system: chick embryo dorsal root ganglia (DRG); assay: Neurite outgrowth of explanted ganglia on substrate-adsorbed ligands; format: cell-based
Summary of the method: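 Ligands in Dulbecco's PBS were adsorbed to wells (60 min, RT), then blocked with 10 mg/ml heat-denatured BSA (30 min, RT). For co-coating, the fragment went on first, then the CS-IgG conjugate, 60 min each. Lumbosacral DRG from 10-12-d chick embryos were cultured overnight at 37°C in Ham's F12 with 2 mM glutamine, antibiotics and 20 ng/ml 7S-NGF. After glutaraldehyde fixation, radius was read at four 90° positions with a calibrated eyepiece, 6-10 ganglia per point.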

[4] = system: chick embryo fibroblasts; assay: Adhesion and spreading of chick embryo fibroblasts on coated substrates; format: cell-based; details: control experiment

DELPQLVTLPHPNLHGPEILDVPST [CS1]
Inhibition of neurite outgrowth on fibronectin by CS peptide ([1]; 20 μg/ml fibronectin): 32%
Inhibition of fibronectin-mediated neurite extension ([1]; five independent experiments): 25-30%
Activity relative to fibronectin on a molar basis, fold less active [2]: 2.5 fold

FRRTTPPTTATPIRHRPRPYPPNVGEE [CS4]
Further inhibition when coincubated with mAb 333 (300 μg/ml) ([1]; Fig. 6, 20 μg/ml fibronectin, CS4 1 mg/ml, compared with mAb 333 alone): no further inhibitory activity

Fibronectin
Relative activity ([3]; Table I, relative to activity of fibronectin after subtraction of the background due to IgG): 100%
Adhesion / spreading of chick embryo fibroblasts on substrate [4]: adhere equally well

LPGTSGQQPSVGQQMIFEEHGFRR [CS3]
Inhibition of neurite outgrowth on fibronectin by CS peptide ([1]; 20 μg/ml fibronectin): 11%

Nerve growth factor [reference compound]
Effect on fibronectin-mediated neurite extension ([3]; control experiment, medium supplement 20 ng/ml): no detectable effect
